Measured values taken from ChEMBL document CHEMBL5724801, “EUbOPEN Chemogenomics Library - Multiplex” (2024).
Several values for one entry are separate records, joined by “and”; a condition that tells them apart may be missing. Equal values may be shown once.

Test system: Fibroblast
Assay: Multiplex assay against human fibroblast
Format: toxicity, cell-based
In short: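 Hoechst33342, BioTracker Green Microtubule Cytoskeleton Dye, MitoTracker Red and Annexin V Alexa Fluor 680 were added to live cells at seeding, and imaging on a CQ1 microscope at 37°C and 5% CO2 followed compound addition. Gating by CellPathfinder machine learning separated cells into Hoechst high-intensity objects or normal cells, then normal cells into healthy, pyknosed or fragmented nuclei, then pyknosed cells into mitotic or apoptotic. Per cents of healthy-nucleus cells are reported for the tubulin, mitochondrial-mass and membrane-permeability phenotypes.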

[1] = 12 h, 1 µM, compound concentration 1 uM
[2] = 12 h, 10 µM, compound concentration 10 uM
[3] = 24 h, 1 µM, compound concentration 1 uM
[4] = 24 h, 10 µM, compound concentration 10 uM
[5] = 48 h, 1 µM, compound concentration 1 uM
[6] = 48 h, 10 µM, compound concentration 10 uM

S=C(NCCCc1c[nH]cn1)NCCCN(Cc1ccc(Cl)c(Cl)c1)c1ccc(Br)cn1
Population Apoptotic (%) [1]: 40% and 31% | Population Fragmented Nuclei (%) [1]: 13% and 30% | Population Healthy Nuclei (%) [1]: 71% and 50% | Population Hoechst High Intensity Objects (%) [1]: 5% and 4% | Population Membrane Permeable-Phenotype (%) [1]: 1% and 5% | Population Mitochondria Different-Phenotype (%) [1]: 5% and 6% | Population Mitotic Cells (%) [1]: 60% and 68% | Population Normal (%) [1]: 94% and 95% | Population Pyknosed Nuclei (%) [1]: 14% and 18% | Population Tubulin-Different-Phenotype (%) [1]: 26% and 37% | Total Cell Count [1]: 142 and 181 | Population Apoptotic (%) [2]: 47% and 52% | Population Fragmented Nuclei (%) [2]: 27% and 34% | Population Healthy Nuclei (%) [2]: 56% and 53% | Population Hoechst High Intensity Objects (%) [2]: 3% and 5% | Population Membrane Permeable-Phenotype (%) [2]: 0% | Population Mitochondria Different-Phenotype (%) [2]: 15% and 10% | Population Mitotic Cells (%) [2]: 52% and 47% | Population Normal (%) [2]: 96% and 94% | Population Pyknosed Nuclei (%) [2]: 16% and 12% | Population Tubulin-Different-Phenotype (%) [2]: 89% | Total Cell Count [2]: 220 and 279 | Population Apoptotic (%) [3]: 69% and 23% | Population Fragmented Nuclei (%) [3]: 15% and 30% | Population Healthy Nuclei (%) [3]: 74% and 57% | Population Hoechst High Intensity Objects (%) [3]: 4% and 1% | Population Membrane Permeable-Phenotype (%) [3]: 2% | Population Mitochondria Different-Phenotype (%) [3]: 2% and 6% | Population Mitotic Cells (%) [3]: 30% and 76% | Population Normal (%) [3]: 95% and 98% | Population Pyknosed Nuclei (%) [3]: 9% and 11% | Population Tubulin-Different-Phenotype (%) [3]: 28% and 42% | Total Cell Count [3]: 137 and 183 | Population Apoptotic (%) [4]: 66% and 61% | Population Fragmented Nuclei (%) [4]: 22% and 27% | Population Healthy Nuclei (%) [4]: 61% and 59% | Population Hoechst High Intensity Objects (%) [4]: 1% and 4% | Population Membrane Permeable-Phenotype (%) [4]: 0% and 2% | Population Mitochondria Different-Phenotype (%) [4]: 19% and 7% | Population Mitotic Cells (%) [4]: 33% and 38% | Population Normal (%) [4]: 98% and 95% | Population Pyknosed Nuclei (%) [4]: 15% and 13% | Population Tubulin-Different-Phenotype (%) [4]: 93% and 95% | Total Cell Count [4]: 214 and 248 | Population Apoptotic (%) [5]: 75% and 35% | Population Fragmented Nuclei (%) [5]: 27% and 30% | Population Healthy Nuclei (%) [5]: 67% and 59% | Population Hoechst High Intensity Objects (%) [5]: 3% and 4% | Population Membrane Permeable-Phenotype (%) [5]: 0% and 5% | Population Mitochondria Different-Phenotype (%) [5]: 0% and 3% | Population Mitotic Cells (%) [5]: 25% and 64% | Population Normal (%) [5]: 96% and 95% | Population Pyknosed Nuclei (%) [5]: 5% and 10% | Population Tubulin-Different-Phenotype (%) [5]: 24% and 36% | Total Cell Count [5]: 156 and 178 | Population Apoptotic (%) [6]: 62% and 63% | Population Fragmented Nuclei (%) [6]: 27% and 31% | Population Healthy Nuclei (%) [6]: 59% and 60% | Population Hoechst High Intensity Objects (%) [6]: 6% and 5% | Population Membrane Permeable-Phenotype (%) [6]: 0% | Population Mitochondria Different-Phenotype (%) [6]: 7% and 1% | Population Mitotic Cells (%) [6]: 37% and 36% | Population Normal (%) [6]: 93% and 94% | Population Pyknosed Nuclei (%) [6]: 12% and 7% | Population Tubulin-Different-Phenotype (%) [6]: 91% and 86% | Total Cell Count [6]: 230 and 293

CCCCC(=O)N(Cc1ccc(-c2ccccc2-c2nnn[nH]2)cc1)[C@H](C(=O)O)C(C)C
Population Apoptotic (%) [1]: 45% and 44% | Population Fragmented Nuclei (%) [1]: 9% and 21% | Population Healthy Nuclei (%) [1]: 74% and 54% | Population Hoechst High Intensity Objects (%) [1]: 4% and 3% | Population Membrane Permeable-Phenotype (%) [1]: 0% and 8% | Population Mitochondria Different-Phenotype (%) [1]: 0% and 6% | Population Mitotic Cells (%) [1]: 54% and 55% | Population Normal (%) [1]: 95% and 96% | Population Pyknosed Nuclei (%) [1]: 16% and 24% | Population Tubulin-Different-Phenotype (%) [1]: 20% and 36% | Total Cell Count [1]: 143 and 156 | Population Apoptotic (%) [2]: 37% | Population Fragmented Nuclei (%) [2]: 20% and 27% | Population Healthy Nuclei (%) [2]: 56% and 42% | Population Hoechst High Intensity Objects (%) [2]: 0% and 3% | Population Membrane Permeable-Phenotype (%) [2]: 3% and 11% | Population Mitochondria Different-Phenotype (%) [2]: 3% and 11% | Population Mitotic Cells (%) [2]: 62% | Population Normal (%) [2]: 100% and 96% | Population Pyknosed Nuclei (%) [2]: 22% and 29% | Population Tubulin-Different-Phenotype (%) [2]: 23% and 51% | Total Cell Count [2]: 106 and 130 | Population Apoptotic (%) [3]: 66% and 38% | Population Fragmented Nuclei (%) [3]: 15% and 21% | Population Healthy Nuclei (%) [3]: 70% and 52% | Population Hoechst High Intensity Objects (%) [3]: 0% and 2% | Population Membrane Permeable-Phenotype (%) [3]: 1% and 2% | Population Mitochondria Different-Phenotype (%) [3]: 2% and 1% | Population Mitotic Cells (%) [3]: 33% and 61% | Population Normal (%) [3]: 99% and 97% | Population Pyknosed Nuclei (%) [3]: 14% and 25% | Population Tubulin-Different-Phenotype (%) [3]: 17% and 25% | Total Cell Count [3]: 146 and 145 | Population Apoptotic (%) [4]: 48% and 35% | Population Fragmented Nuclei (%) [4]: 18% and 25% | Population Healthy Nuclei (%) [4]: 56% and 44% | Population Hoechst High Intensity Objects (%) [4]: 2% and 4% | Population Membrane Permeable-Phenotype (%) [4]: 0% and 9% | Population Mitochondria Different-Phenotype (%) [4]: 1% and 10% | Population Mitotic Cells (%) [4]: 51% and 64% | Population Normal (%) [4]: 97% and 95% | Population Pyknosed Nuclei (%) [4]: 25% and 29% | Population Tubulin-Different-Phenotype (%) [4]: 31% and 65% | Total Cell Count [4]: 110 and 130 | Population Apoptotic (%) [5]: 80% and 40% | Population Fragmented Nuclei (%) [5]: 18% and 27% | Population Healthy Nuclei (%) [5]: 71% and 51% | Population Hoechst High Intensity Objects (%) [5]: 6% and 3% | Population Membrane Permeable-Phenotype (%) [5]: 0% and 1% | Population Mitochondria Different-Phenotype (%) [5]: 1% and 3% | Population Mitotic Cells (%) [5]: 20% and 59% | Population Normal (%) [5]: 93% and 96% | Population Pyknosed Nuclei (%) [5]: 10% and 21% | Population Tubulin-Different-Phenotype (%) [5]: 17% and 33% | Total Cell Count [5]: 153 and 155 | Population Apoptotic (%) [6]: 64% and 57% | Population Fragmented Nuclei (%) [6]: 28% and 39% | Population Healthy Nuclei (%) [6]: 56% and 39% | Population Hoechst High Intensity Objects (%) [6]: 4% | Population Membrane Permeable-Phenotype (%) [6]: 0% and 7% | Population Mitochondria Different-Phenotype (%) [6]: 5% | Population Mitotic Cells (%) [6]: 35% and 42% | Population Normal (%) [6]: 95% | Population Pyknosed Nuclei (%) [6]: 15% and 20% | Population Tubulin-Different-Phenotype (%) [6]: 30% and 69% | Total Cell Count [6]: 112 and 141
